Source: PubChem BioAssay
Sampled rows, rich in hits. Any-hit rate of the full collection: about 3.7%.
Kir21 block = Kir2.1 (mouse) channel inhibition | 310,000 compounds, 0.85% hits | B-score at 10 µM | HEK293-Kir2.1, FluxOR thallium flux fluorescence; hits give low values | P35561;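 active = fluorescence ratio B-score at or below minus 3 SD of library scores, with starting-brightness B-score within 2 SD, cut at about -4.2 in these data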;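 note: channel flux triggered by added potassium and thallium sulfate stimulus; B-score of peak minus minimum fluorescence over baseline after thallium stimulus; more negative B-score means stronger Kir2.1 block with less thallium influx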
Target sequence (P35561 whole entry, looked up): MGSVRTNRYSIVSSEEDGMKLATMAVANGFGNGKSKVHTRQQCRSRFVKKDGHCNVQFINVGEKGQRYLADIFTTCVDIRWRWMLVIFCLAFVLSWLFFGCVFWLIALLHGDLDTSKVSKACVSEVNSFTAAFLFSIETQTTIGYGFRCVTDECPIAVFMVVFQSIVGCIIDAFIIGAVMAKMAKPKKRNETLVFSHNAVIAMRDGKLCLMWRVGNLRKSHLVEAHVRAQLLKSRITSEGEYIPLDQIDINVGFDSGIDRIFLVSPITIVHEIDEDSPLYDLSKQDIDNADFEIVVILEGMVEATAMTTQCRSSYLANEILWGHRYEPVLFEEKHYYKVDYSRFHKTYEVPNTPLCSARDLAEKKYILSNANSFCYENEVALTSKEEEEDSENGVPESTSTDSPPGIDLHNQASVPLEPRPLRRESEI
KCNQ1 pot = potentiates or activates the human KCNQ1 potassium channel; P51787; CHO-K1 KCNQ1, thallium flux FluxOR fluorescence; hits give high values; B-score at 10 µM; 310,000 compounds, 0.35% hits;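 active = fluorescence ratio B-score, a plate-corrected score, at least three library SD, with initial intensity B-score within 5 SD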
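Test system: CHO-K1 cells stably expressing KCNQ1 / Medium: assay buffer / Also added: depolarizing K+/Tl+ stimulus, K2SO4 and Tl2SO4 each 12.5 mM in 5x stock / Incubation: 90 min dye loading and 20 min compound exposure, both at room temperature / Signal: thallium influx via FluxOR fluorescence, kinetic imaging / Evaluation: B score of baseline-normalized fluorescence ratio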
hERG protect = shields human hERG channel from block by proarrhythmic agents. Q12809. CHO-hERG, FluxOR thallium flux, dofetilide IC70 present. activation (rescue from dofetilide block), less the hit threshold, % at 10 µM. 310,000 compounds, 0.51% hits. AID 1511;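 active = activation above the mean of controls blocked by dofetilide plus 5 SD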;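 note: thallium influx through hERG after potassium depolarization seen as dye fluorescence rise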
KCNK3 inh = human KCNK3 channel inhibition, primary screen; O14649; AID 602410; B-score at 10 µM; CHO-KCNK3 thallium flux, FluxOR fluorescence; hits give low values; 340,000 compounds, 0.84% hits;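 active = B-score under library mean minus 4 SD, starting fluorescence ratio at most library mean plus 5 SD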;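 note: more negative B-score means stronger inhibition of thallium flux through KCNK3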
KCNQ1 block = inhibitors of human KCNQ1 potassium channel; P51787; CHO-K1 KCNQ1, FluxOR thallium flux fluorescence; hits give high values; B-score at 10 µM; 310,000 compounds, 1.3% hits;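 active = compounds whose thallium flux B-score, printed positive for inhibition, exceeds three library SD while starting fluorescence stays within three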;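 note: channel opened by potassium depolarization with thallium stimulus after 20 min compound exposure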
KCNK9 inh = inhibitors of human KCNK9 two-pore domain potassium channel. AID 488922. B-score at 10 µM. Q9NPC2. 310,000 compounds, 1.2% hits. HEK293 KCNK9, FluxOR thallium flux fluorescence; hits give low values;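 active = ratio B-score over 3 SD below the library mean, with starting fluorescence within 5 SD of its mean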;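 note: negative B-score means less thallium flux so channel inhibition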
KCNK9 block conf = confirmation of human KCNK9 potassium channel inhibitors | shares compounds with KCNK9 inh | HEK293 KCNK9 cells, FluxOR thallium flux fluorescence | inhibition, % at 10 µM | 4,900 compounds, 43% hits;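 active = thallium signal inhibited by more than 5 SD of the compound-free buffer control wells, on both duplicate plates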;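 note: 0% = assay buffer control wells without compound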
Kir21 sel = mouse Kir2.1 off-target activity of KCNK9 modulators. shares compounds with KCNK9 inh. Kir2.1 cells, FluxOR thallium flux fluorescence. inhibition, % at 10 µM. 4,900 compounds, 4% hits. AID 492993;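 active = thallium signal drop more than 5 SD beyond the mean of the no-compound control wells, seen in both duplicate plates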;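 note: signal is fluorescence rise after thallium addition divided by baseline fluorescence; plate controls were assay buffer only for no effect and full block by chlorpromazine control for full effect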
HEK293 Tl ctr = non-induced cell nonspecific activity of KCNK9 modulators | shares compounds with KCNK9 inh | non-induced KCNK9-HEK293, FluxOR thallium flux | inhibition, % at 10 µM | 4,900 compounds, 40% hits;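 active = thallium signal drop beyond 5 SD of the untreated control mean, on both duplicate plates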;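 note: plate controls were buffer only IC0 wells for no effect and SID17386958 at its maximal inhibitory level for full effect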
Numbers without * were called inactive; i = inactive; x = not tested or not shown.

SMILES | Kir21 block | KCNQ1 pot | hERG protect | KCNK3 inh | KCNQ1 block | KCNK9 inh | KCNK9 block conf | Kir21 sel | HEK293 Tl ctr
CCN1c2ccccc2-c2nc3ccccc3n2C1c1cccs1 (centres undefined) | -0.43 | i | -7.4 | i | i | -9.32* | 59.0%* | i | 61.5%*
CCCn1c(-c2cccs2)nc2ccccc21 | -0.43 | i | -7.6 | i | i | i | x | x | x
CCCCC(=NCCc1c(C)[nH]c2ccccc12)C1=C(O)CC(c2ccccc2)CC1=O (centres undefined) | 0.08 | i | -9.9 | i | i | i | i | i | i
CC1=C(C(=O)OCc2ccccc2)C(c2cccs2)N2C(=O)CCSC2=N1 (centres undefined) | -0.65 | i | -20.3 | i | i | i | x | x | x
CCCCc1ccc(-n2c(Cc3cccs3)n[nH]c2=S)cc1 | 0.14 | i | -12.4 | i | i | i | x | x | x
NS(=O)(=O)c1cc(Cl)c(NC(=O)COC(=O)c2ccccn2)c(Cl)c1 | x | x | x | i | x | x | x | x | x
Cc1ccc(-c2csc(N(CC3CCCO3)C(=O)c3ccco3)n2)cc1 (centres undefined) | 0.91 | i | -11.6 | i | i | -8.59* | 43.0%* | i | 33.5%*
CCCC[C@@H]1CCCO[C@@](C(=O)NCc2ccc(C)o2)(C(F)(F)F)C1 | 0.12 | i | -9.4 | i | i | i | i | i | i
Cc1nc(C(=O)N2CCc3c([nH]c4ccccc34)C2c2cc(F)ccc2F)cs1 (centres undefined) | 1.22 | i | -14.1 | i | i | -9.97* | 46.5%* | i | 31.0%*
CCn1nc(NS(=O)(=O)c2ccccc2[N+](=O)[O-])c2cc3cccc(C)c3nc21 | 2.15 | i | -16.5 | i | i | i | x | x | x
O=C(NCC1CCCO1)c1csc(Nc2cccc3ccccc23)n1 (centres undefined) | 2.29 | i | -7.2 | i | i | -9.19* | 42.0%* | i | i
COc1ccc(NC(=O)c2ccco2)cc1S(=O)(=O)N1CCCCC1 | 0.01 | i | -5.6 | i | i | i | i | i | i
CCN(CC)S(=O)(=O)c1ccc(Cl)c(OC)c1 | 0.64 | i | -13.1 | i | i | i | x | x | x
CC(C)c1ccc(CN2CCN(S(=O)(=O)c3ccc(Cl)s3)CC2)cc1 | x | x | x | i | x | x | x | x | x
Cc1nn(-c2cccc(Cl)c2)c(Cl)c1/C=N/NC(=O)c1cccs1 | -1.58 | i | -5.6 | i | i | -10.5* | 60.0%* | i | 31.0%*
O=C(Nc1nnc(C2CC2)s1)c1cc(-c2ccccc2)nn1-c1ccccc1 | -0.18 | i | -6.3 | i | i | -9.42* | 29.5%* | i | i
COC(=O)c1ccc(COc2ccccc2/C=C(\C#N)C(=O)Nc2c(C)cc(C)cc2C)cc1 | 0.47 | i | -16.4 | i | i | -15.8* | 77.5%* | i | 28.5%*
Cc1ccc(-c2csc3nc(SCC(=O)N(C)C)n(Cc4ccccc4)c(=O)c23)cc1 | 0.51 | i | -13.5 | i | i | -9.51* | 49.5%* | i | 28.0%*
O=C(CSc1ccc2ccccc2n1)N1CCC(c2noc3ccc(F)cc23)CC1 | -0.66 | i | -9.2 | i | i | -9.02* | i | i | i
CC1CCc2nc(NC(=O)c3cc(C(C)(C)C)nn3C)sc2C1 (centres undefined) | 1.15 | i | -18.3 | i | i | i | x | x | x
Brc1cccc(OCCN2CCc3ccccc3C2)c1 | 0.76 | i | -8.8 | i | i | i | i | i | i
Cc1ccc(C(=O)O)cc1N=Cc1cc(Br)cc(Br)c1O | -1.99 | i | -21.7 | i | i | i | x | x | x
CCOC(=O)C1=C(C)N=c2s/c(=C\c3ccc(OCC(=O)O)cc3)c(=O)n2C1c1ccc(OC(C)C)cc1 (centres undefined) | -1.77 | i | -24.1 | i | i | i | i | i | i
Cc1cc(C)cc(C(=O)NC(CC(N)=O)c2ccc(N3CCC(Cc4ccccc4)CC3)c([N+](=O)[O-])c2)c1 (centres undefined) | -0.78 | i | -4.6 | i | i | -12.8* | 53.0%* | i | 36.0%*
COc1ccccc1CN1CCN(Cc2nc(Cc3ccccc3)no2)CC1 | 0.02 | i | -9.6 | i | i | i | i | i | i
SMILES | Kir21 block | KCNQ1 pot | hERG protect | KCNK3 inh | KCNQ1 block | KCNK9 inh | KCNK9 block conf | Kir21 sel | HEK293 Tl ctr
CCc1cccc(CC)c1NC(=S)NCC(c1cccnc1)N(C)C (centres undefined) | 0.07 | i | -5.8 | i | i | i | x | x | x
N#Cc1nc(COc2ccc(F)cc2)oc1N1CCCCC1 | -0.32 | i | -13.6 | i | i | i | i | i | i
Cc1ccc(Cl)cc1N(Cc1ccc(C(=O)NCc2cccnc2)cc1)S(=O)(=O)c1ccccc1 | 1.24 | i | -8.0 | i | i | -8.35* | i | i | i
COC(=O)c1ccccc1NC(=O)C1CCCN(S(=O)(=O)c2ccc(F)cc2)C1 (centres undefined) | 1.38 | i | -0.5 | i | i | i | i | i | i
O=C(CCC1CCCC1)Nc1nnc(-c2ccc3c(c2)OCO3)s1 | -0.39 | i | -7.6 | i | i | i | x | x | x
c1ccc2oc(-c3csc(NCC4CCCO4)n3)cc2c1 (centres undefined) | 0.38 | i | -6.9 | i | i | i | i | i | i
C=CCOC(=O)C1=C(C)OC(N)=C(C#N)C1c1c(C)nn(-c2ccccc2)c1Cl (centres undefined) | -0.88 | i | -7.0 | -10.5* | i | -8.41* | 49.5%* | i | 34.0%*
O=c1c2c(ncn2C2CCCC2)n(Cc2ccccc2)c(=O)n1CCOc1ccc(Br)cc1 | -0.13 | i | -9.3 | i | i | i | i | i | i
CC(=O)N(CCC(Cc1ccccc1)c1ccc2c(c1)OCO2)Cc1ccccc1F (centres undefined) | -0.62 | i | -6.4 | i | 6* | -15.8* | 27.5%* | i | i
Cc1cc(SCC(=O)N/N=C/c2ccc(O)c(O)c2O)c(C)cc1Br | -0.48 | i | -50.4 | i | i | i | i | i | i
COc1ccc(C2N=C(c3ccccc3)C(C)(C)N2O)cc1OC (centres undefined) | -0.98 | i | -10.6 | i | i | i | x | x | x
COc1cccc(SCc2noc(C(=O)NCCC(C)C)c2C(=O)NCCC(C)C)c1 | -0.67 | i | -13.4 | i | i | i | i | i | i
NC(=O)c1cnn(C2CCS(=O)(=O)C2)c1 (centres undefined) | 0.81 | i | 0.2 | i | i | i | x | x | x
CCCN(CC(=O)Nc1cccc(Br)c1)CC(=O)Nc1ccc(F)c(F)c1F | 1.65 | i | -3.5 | i | i | -15.4* | 72.5%* | i | 50.0%*
Clc1ccc(C(c2nnnn2C2CCCCC2)N(Cc2cccnc2)Cc2ccco2)cc1 (centres undefined) | 1.65 | i | -9.3 | i | i | -11.3* | i | i | 45.0%*
O=C(Nc1ccc(NC(=O)C2CC2)cn1)c1ccccc1 | -1.32 | i | -5.8 | i | i | i | x | x | x
